Assay results as given in ChEMBL document CHEMBL1127811, “Inhibitors of cholesterol biosynthesis. 2. Hypocholesterolemic and antioxidant activities of benzopyran and tetrahydronaphthalene analogues of the tocotrienols” (J Med Chem, 1994).
Several values for one entry are separate records, joined by “and”; a condition that tells them apart may be missing. Equal entries are not always repeated.

Columns and labels:
[1] = target: T1, 3-hydroxy-3-methylglutaryl-coenzyme A reductase (Homo sapiens) (UniProt P04035); assay: In vitro suppression of HMG-CoA reductase (HMGR) in Hep G2 cells; assay type: cell-based; set-up: concentration or dose not given beside the values; settings: HepG2, concentration not given here
T1 sequence (whole entry): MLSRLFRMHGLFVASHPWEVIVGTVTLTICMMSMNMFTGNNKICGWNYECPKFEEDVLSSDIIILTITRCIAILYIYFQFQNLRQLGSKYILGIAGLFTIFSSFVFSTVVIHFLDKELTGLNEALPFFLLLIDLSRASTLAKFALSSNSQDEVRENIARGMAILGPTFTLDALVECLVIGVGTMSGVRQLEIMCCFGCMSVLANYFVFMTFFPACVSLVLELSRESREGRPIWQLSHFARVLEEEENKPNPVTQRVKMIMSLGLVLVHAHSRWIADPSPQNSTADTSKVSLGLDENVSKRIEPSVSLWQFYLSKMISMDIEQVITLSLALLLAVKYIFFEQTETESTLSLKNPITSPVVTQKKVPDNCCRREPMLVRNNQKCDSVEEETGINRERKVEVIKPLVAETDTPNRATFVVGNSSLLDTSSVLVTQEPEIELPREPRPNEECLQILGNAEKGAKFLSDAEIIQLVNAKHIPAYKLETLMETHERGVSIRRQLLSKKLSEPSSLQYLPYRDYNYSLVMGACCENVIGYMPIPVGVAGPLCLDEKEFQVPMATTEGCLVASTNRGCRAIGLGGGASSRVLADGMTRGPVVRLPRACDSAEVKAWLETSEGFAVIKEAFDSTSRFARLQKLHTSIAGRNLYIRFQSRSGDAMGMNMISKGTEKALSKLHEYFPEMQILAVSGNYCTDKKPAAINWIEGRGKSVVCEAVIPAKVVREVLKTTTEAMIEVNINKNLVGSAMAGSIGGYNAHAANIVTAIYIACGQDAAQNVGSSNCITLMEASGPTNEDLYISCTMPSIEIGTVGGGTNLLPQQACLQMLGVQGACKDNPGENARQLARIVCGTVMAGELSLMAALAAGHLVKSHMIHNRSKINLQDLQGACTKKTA
Summary of the method: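 HepG2 cells treated 4 h with compound at 10 μM, DMSO vehicle controls. HMG-CoA reductase activity assayed in microsomal fraction isolated at end of incubation. Mean % suppression vs controls, SD ≤ ±10%, n ≥ 8.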

HepG2 = assay: In vitro inhibition of cholesterol biosynthesis in Hep G2 cells; assay type: functional, Homo sapiens; set-up: concentration or dose not given beside the values
Summary of the method: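 HepG2 human hepatoma cells incubated 4 h with compound at 10 μM, DMSO vehicle controls. Mean % inhibition vs controls, SD ≤ ±10%, n ≥ 8.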

[2] = Oxidation potential assay as cyclic voltametry; not electrochemically active within scan range; assay type: functional
Gallus gallus [3] = organism: Gallus gallus; assay: (§1) Hypocholesterolemic activity in 6-week old male mormocholesterolemic chickens using experiment 3; assay type: functional
Summary of the method: (§2)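 Male chickens, 6 weeks old. Test compound mixed at 50 ppm into a corn-soybean control diet; controls get the diet alone. After the feeding period, birds are fasted 36 h and refed 48 h before sacrifice. Serum total, LDL and HDL cholesterol (mg/100 mL) and triglycerides measured; expressed as mean ± SD and percent of control, n = 6–12 per group.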

Gallus gallus [4] = organism: Gallus gallus; assay: (§3) Hypocholesterolemic activity in 6-week old male mormocholesterolemic chickens using experiment 4; assay type: functional; summary of the method: as §2
Gallus gallus [5] = organism: Gallus gallus; assay: (§4) Hypocholesterolemic activity in 6-week old male mormocholesterolemic chickens using experiment 1; assay type: functional; summary of the method: as §2
Gallus gallus [6] = organism: Gallus gallus; assay: as §3; assay type: functional; remark: listed apart in the source
Summary of the method: (§5)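 Six-week-old male chickens fed corn-soybean control diet with test compound at 50 ppm. Birds fasted 36 h, then refed 48 h before sacrifice. Serum total, LDL and HDL cholesterol and triglycerides measured (mg/100 mL), HDL/total ratio computed. Means ± SD, n = 6–12 per group, also as % of control. Significance p < 0.01 within each study.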

Gallus gallus [7] = organism: Gallus gallus; assay: as §4; assay type: functional; summary of the method: as §5; remark: listed apart in the source
Gallus gallus [8] = organism: Gallus gallus; assay: as §1; assay type: functional; summary of the method: as §5; remark: listed apart in the source
[9] = LDL oxidation assay as spectrophotometric determination of TBARS; assay type: functional
Summary of the method: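 LDL (0.5 mg/mL protein stock) in saline/20 mM HEPES with drug in ethanol, oxidised by CuSO4 (4 × 10⁻⁴ M stock), 37 °C, 5 h, in duplicate. Stopped with EDTA; TCA/TBA added, boiled 30 min, A535 read. Malonaldehyde equivalents from tetramethoxypropane standard curve. IC50 = concentration inhibiting 50% TBARS vs ethanol controls.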

[10] = Compound oxidation potential using cyclic voltametry; assay type: ADME
Gallus gallus [11] = organism: Gallus gallus; assay: Ratio of HDL/total cholesterol value; assay type: functional; summary of the method: as §5
Gallus gallus [12] = organism: Gallus gallus; assay: (§6) Hypocholesterolemic activity in 6-week old male mormocholesterolemic chickens using experiment 2; assay type: functional; summary of the method: as §2
Gallus gallus [13] = organism: Gallus gallus; assay: as §6; assay type: functional; summary of the method: as §5; remark: listed apart in the source

| SMILES | inhibition [1] [%] | Inhibition (HepG2) [%] | LDL cholesterol (Gallus gallus [3]) [mg 100ml-1] | LDL cholesterol (Gallus gallus [4]) [mg 100ml-1] | HDL cholesterol (Gallus gallus [6]) [mg 100ml-1] | Total cholesterol (Gallus gallus [6]) [mg 100ml-1] | Triglycerides (Gallus gallus [6]) [mg 100ml-1] | HDL cholesterol (Gallus gallus [8]) [mg 100ml-1] | Total cholesterol (Gallus gallus [8]) [mg 100ml-1] | Triglycerides (Gallus gallus [8]) [mg 100ml-1] | IC50 [9] [nM] | Potential [10] | Ratio (Gallus gallus [11]) | further results |
| --- | --- | --- | --- | --- | --- | --- | --- | --- | --- | --- | --- | --- | --- | --- |
| CC(C)=CCC/C(C)=C/CC/C(C)=C/CCC1(C)CCc2ccccc2O1 (stereo not drawn) | 0 | 45 | – | – | – | – | – | – | – | – | – | – | – | Potential [2]: Not electrochemically active |
| CC(C)=CCC/C(C)=C/CC/C(C)=C/CCC1(C)CCc2cc(O)c(C)c(C)c2O1 (stereo not drawn) | 61 | 69 | 51 | 33 | 85 | 125 | 57 | 94 | 151 | 83 | 1800 | 0.94 | 0.74 and 0.62 and 0.68 | LDL cholesterol (Gallus gallus [5]): 29 mg 100ml-1; HDL cholesterol (Gallus gallus [7]): 89 mg 100ml-1; Total cholesterol (Gallus gallus [7]): 121 mg 100ml-1; Triglycerides (Gallus gallus [7]): 62 mg 100ml-1 |
| CC(C)=CCC/C(C)=C/CC/C(C)=C/CCC1(C)CC(=O)c2cc(O)c(C)c(C)c2O1 (stereo not drawn) | 16 | 93 | – | – | – | – | – | – | – | – | 2000 | 1.2 | 0.81 | LDL cholesterol (Gallus gallus [5]): 36 mg 100ml-1; HDL cholesterol (Gallus gallus [7]): 108 mg 100ml-1; Total cholesterol (Gallus gallus [7]): 133 mg 100ml-1; Triglycerides (Gallus gallus [7]): 64 mg 100ml-1 |
| CC(C)=CCC/C(C)=C/CC/C(C)=C/CCC1(C)CCc2cc(O)cc(Br)c2O1 (stereo not drawn) | – | 62 | 45 | – | – | – | – | 93 | 139 | 87 | – | – | 0.67 | – |
| CC(C)=CCC/C(C)=C/CC/C(C)=C/CCC1(C)CCc2cc(O)c3ccccc3c2O1 (stereo not drawn) | 57 | 57 | 61 | – | – | – | – | 97 | 160 | 81 | – | 0.8 | 0.61 | – |
| CC(C)=CCC/C(C)=C/CC/C(C)=C/CCC1CCc2cc(O)ccc2C1 (stereo not drawn) | – | 40 | 57 | – | – | – | – | 94 | 152 | 76 | – | – | 0.62 | – |
| CC(C)=CCC/C(C)=C/CC/C(C)=C/CCC1(C)CCc2cc(O)ccc2C1 (stereo not drawn) | – | 58 | – | – | – | – | – | – | – | – | – | 1.48 | 0.68 | LDL cholesterol (Gallus gallus [12]): 28 mg 100ml-1; HDL cholesterol (Gallus gallus [13]): 85 mg 100ml-1; Total cholesterol (Gallus gallus [13]): 125 mg 100ml-1; Triglycerides (Gallus gallus [13]): 86 mg 100ml-1 |
| CC(C)=CCC/C(C)=C/CC/C(C)=C/CCC1CCc2cc(O)c(C)c(C)c2O1 (stereo not drawn) | 67 | 62 | 85 | 76 | 97 | 178 | 83 | 102 | 197 | 86 | – | – | 0.52 and 0.54 | – |
| CC(=O)Oc1cc2c(c(C)c1C)OC(CC/C=C(\C)CC/C=C(\C)CCC=C(C)C)CC2 (stereo not drawn) | – | – | – | 44 | 87 | 139 | 67 | – | – | – | – | – | 0.63 | – |
| CC(C)=CCC/C(C)=C/CCC1(C)CCc2cc(O)ccc2O1 (stereo not drawn) | 52 | 48 | – | 33 | 93 | 130 | 73 | – | – | – | 2000 | – | 0.72 | – |
| CC(C)=CCC/C(C)=C/CC/C(C)=C/CCC1CCc2cc(O)ccc2O1 (stereo not drawn) | – | 71 | – | – | – | – | – | – | – | – | – | – | 0.73 | LDL cholesterol (Gallus gallus [12]): 23 mg 100ml-1; HDL cholesterol (Gallus gallus [13]): 86 mg 100ml-1; Total cholesterol (Gallus gallus [13]): 118 mg 100ml-1; Triglycerides (Gallus gallus [13]): 81 mg 100ml-1 |
| CC(C)=CCC/C(C)=C\CCC1(C)CCc2cc(O)ccc2O1 (stereo not drawn) | 39 | 55 | – | 39 | 94 | 142 | 67 | – | – | – | 2000 | – | 0.66 | – |
| CC(C)=CCCC1(C)CCc2cc(O)ccc2O1 (stereo not drawn) | – | 35 | – | 32 | 93 | 131 | 73 | – | – | – | 2000 | 1.2 | 0.71 | – |
| CC(C)=CCC/C(C)=C/CC/C(C)=C/CCC1(C)CCc2cc(O)cc(C#N)c2O1 (stereo not drawn) | – | 63 | 54 | – | – | – | – | 94 | 151 | 83 | – | – | 0.62 | – |
